Converted amounts (≈) assume the structure as drawn. The source made the active and inactive calls. No cut-off for these calls is given here.
Key:
Staphylococcus aureus [1] = test: Antibacterial activity against methicillin-sensitive Staphylococcus aureus ATCC 9144 measured after overnight incubation by microbroth dilution method; assay type: functional
Procedure, shortened: (§1)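 Microbroth dilution: DMSO stocks diluted in water, 2-fold series. Overnight TSB cultures back-diluted to OD 0.01 and mixed 1:1 with compound. Incubated overnight at 37 °C; MIC taken as lowest concentration without visible growth (<0.1 OD600). Run in duplicate; matching DMSO levels checked for effect on growth.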

Staphylococcus aureus [2] = test: Antibacterial activity against methicillin-resistant Staphylococcus aureus EMRSA15 measured after overnight incubation by microbroth dilution method; assay type: functional; procedure, shortened: as §1
Enterococcus faecalis [3] = test: Antibacterial activity against vancomycin resistant Enterococcus faecalis NCTC12201 measured after overnight incubation by microbroth dilution method; assay type: functional; procedure, shortened: as §1
Staphylococcus aureus [4] = test: Antibacterial activity against methicillin-resistant Staphylococcus aureus MRSA252 measured after overnight incubation by microbroth dilution method; assay type: functional; procedure, shortened: as §1
Enterococcus faecalis [5] = test: Antibacterial activity against vancomycin sensitive Enterococcus faecalis NCTC775 measured after overnight incubation by microbroth dilution method; assay type: functional; procedure, shortened: as §1
Enterococcus faecalis [6] = test: Antibacterial activity against vancomycin resistant Enterococcus faecalis NCTC12204 measured after overnight incubation by microbroth dilution method; assay type: functional; procedure, shortened: as §1
Staphylococcus aureus [7] = test: Bacteriostatic activity against methicillin resistant Staphylococcus aureus NCTC13616 at 4 times MIC measured at 0 to 24 hrs by time kill assay
Klebsiella pneumoniae [8] = test: Antibacterial activity against Klebsiella pneumoniae NCTC13368 measured after overnight incubation in presence of polymyxin B nonapeptide by microbroth dilution method; assay type: functional
Klebsiella pneumoniae [9] = test: Antibacterial activity against Klebsiella pneumoniae M6 measured after overnight incubation by microbroth dilution method; assay type: functional
Procedure, shortened: (§2)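 Microbroth dilution MIC. Compound DMSO stocks were diluted in water as a 2-fold series. Overnight TSB cultures were back-diluted to OD 0.01 and mixed 1:1 with compound. Plates were incubated overnight at 37 °C. MIC was the lowest concentration without visible growth (<0.1 OD600), run in duplicate.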

HeLa = test: Cytotoxicity again human HeLa cells measured after 24 hrs by XTT assay; assay type: cell-based
Procedure, shortened: (§3)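 Cells were grown in EMEM with glutamine, 10% FBS and non-essential amino acids at 37 °C, 10% CO2. Seeding was 1 x 10^5 cells/mL (HEK293) or 4 x 10^4 cells/mL (HeLa), then 24 h adherence. Doubling compound dilutions were applied for 24 h. XTT/PMS was added for 4 h in the dark, with absorbance read at 450 nm. Untreated cells were the 100% control and water-treated cells the 0% control; IC50 was fitted.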

Klebsiella pneumoniae [10] = test: Antibacterial activity against Klebsiella pneumoniae NCTC13368 measured after overnight incubation by microbroth dilution method; assay type: functional; procedure, shortened: as §2
Escherichia coli [11] = test: Antibacterial activity against Escherichia coli NCTC12923 measured after overnight incubation in presence of polymyxin B nonapeptide by microbroth dilution method; assay type: functional
Pseudomonas aeruginosa [12] = test: Antibacterial activity against Pseudomonas aeruginosa PAO1 measured after overnight incubation in presence of polymyxin B nonapeptide by microbroth dilution method; assay type: functional
Acinetobacter baumannii [13] = test: Antibacterial activity against Acinetobacter baumannii AYE measured after overnight incubation in presence of phenylalanine arginine beta-naphthylamide by microbroth dilution method; assay type: functional; procedure, shortened: as §2
Enterococcus faecium = test: Antibacterial activity against Enterococcus faecium NCTC12204 assessed as generation of drug resistance at 2 times MIC measured after 48 hrs by agar-based microbroth dilution method
Staphylococcus aureus [14] = test: Antibacterial activity against Staphylococcus aureus NCTC13616 assessed as generation of drug resistance at 2 times MIC measured after 48 hrs by agar-based microbroth dilution method; assay type: functional
Procedure, shortened: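 Agar method: exponentially growing bacteria, in known numbers, plated on agar with doubling compound concentrations at and above the MIC; incubated 48 hours. Colonies growing above the MIC were picked and re-tested by microbroth MIC for raised resistance. Resistance frequency reported at 2xMIC.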

Acinetobacter baumannii [15] = test: Antibacterial activity against Acinetobacter baumannii ATCC 17978 measured after overnight incubation in presence of phenylalanine arginine beta-naphthylamide by microbroth dilution method; assay type: functional; procedure, shortened: as §2
Acinetobacter baumannii [16] = test: Antibacterial activity against Acinetobacter baumannii AYE measured after overnight incubation by microbroth dilution method; assay type: functional; procedure, shortened: as §2
Pseudomonas aeruginosa [17] = test: Antibacterial activity against Pseudomonas aeruginosa NCTC13437 measured after overnight incubation in presence of phenylalanine arginine beta-naphthylamide by microbroth dilution method; assay type: functional; procedure, shortened: as §2
Pseudomonas aeruginosa [18] = test: Antibacterial activity against Pseudomonas aeruginosa PAO1 measured after overnight incubation by microbroth dilution method; assay type: functional; procedure, shortened: as §2
Staphylococcus aureus [19] = test: Antibacterial activity against methicillin resistant Staphylococcus aureus NCTC13277 measured after overnight incubation by microbroth dilution method; assay type: functional; procedure, shortened: as §1
Escherichia coli [20] = test: Antibacterial activity against Escherichia coli NCTC12923 measured after overnight incubation in presence of phenylalanine arginine beta-naphthylamide by microbroth dilution method; assay type: functional; procedure, shortened: as §2
Acinetobacter baumannii [21] = test: Antibacterial activity against Acinetobacter baumannii ATCC 17978 measured after overnight incubation by microbroth dilution method; assay type: functional; procedure, shortened: as §2
Pseudomonas aeruginosa [22] = test: Antibacterial activity against Pseudomonas aeruginosa NCTC13437 measured after overnight incubation in presence of polymyxin B nonapeptide by microbroth dilution method; assay type: functional
Enterococcus faecalis [23] = test: Bacteriostatic activity against vancomycin resistant Enterococcus feacalis NCTC12204 at 4 times MIC measured at 0 to 24 hrs by time kill assay
Klebsiella pneumoniae [24] = test: Antibacterial activity against Klebsiella pneumoniae M6 measured after overnight incubation in presence of phenylalanine arginine beta-naphthylamide by microbroth dilution method; assay type: functional; procedure, shortened: as §2
Staphylococcus aureus [25] = test: Antibacterial activity against methicillin sensitive Staphylococcus aureus NCTC 6571 measured after overnight incubation by microbroth dilution method; assay type: functional; procedure, shortened: as §1
Klebsiella pneumoniae [26] = test: Antibacterial activity against Klebsiella pneumoniae NCTC13368 measured after overnight incubation in presence of phenylalanine arginine beta-naphthylamide by microbroth dilution method; assay type: functional; procedure, shortened: as §2
Escherichia coli [27] = test: Antibacterial activity against Escherichia coli NCTC12923 measured after overnight incubation by microbroth dilution method; assay type: functional; procedure, shortened: as §2
Acinetobacter baumannii [28] = test: Antibacterial activity against Acinetobacter baumannii AYE measured after overnight incubation in presence of polymyxin B nonapeptide by microbroth dilution method; assay type: functional
Staphylococcus aureus [29] = test: Antibacterial activity against methicillin resistant Staphylococcus aureus NCTC13616 measured after overnight incubation by microbroth dilution method; assay type: functional; procedure, shortened: as §1
Acinetobacter baumannii [30] = test: Antibacterial activity against Acinetobacter baumannii ATCC 17978 measured after overnight incubation in presence of polymyxin B nonapeptide by microbroth dilution method; assay type: functional
[31] = Inhibition of Staphylococcus aureus DNA gyrase subunit A2B2 using relaxed pBR322 DNA as substrate measured after 30 mins in presence of ATP by ethidium bromide-based gel electrophoresis
Procedure, shortened: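 Supercoiling assay with S. aureus wild-type or S84L gyrase and relaxed pBR322, with or without varying compound, at 37 °C for 30 min. The reaction was stopped with STEB and extracted with chloroform:isoamyl alcohol (24:1). The aqueous phase was run on a 1% agarose gel and the supercoiled band quantified. IC50 came from at least three independent replicates.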

Pseudomonas aeruginosa [32] = test: Antibacterial activity against Pseudomonas aeruginosa PAO1 measured after overnight incubation in presence of phenylalanine arginine beta-naphthylamide by microbroth dilution method; assay type: functional; procedure, shortened: as §2
DNA gyrase = DNA gyrase (Staphylococcus aureus, UniProt P0A0K8+P20831, S84L); test: Inhibition of Staphylococcus aureus DNA gyrase S84L mutant; assay type: protein-complex assay
HEK293 = test: Cytotoxicity again human HEK293 cells measured after 24 hrs by XTT assay; assay type: cell-based; details: HEK293, 24 h; procedure, shortened: as §3
Pseudomonas aeruginosa [33] = test: Antibacterial activity against Pseudomonas aeruginosa NCTC13437 measured after overnight incubation by microbroth dilution method; assay type: functional; procedure, shortened: as §2
Klebsiella pneumoniae [34] = test: Antibacterial activity against Klebsiella pneumoniae M6 measured after overnight incubation in presence of polymyxin B nonapeptide by microbroth dilution method; assay type: functional

| SMILES | MIC (Staphylococcus aureus [1]) [µg/mL] | MIC (Staphylococcus aureus [2]) [µg/mL] | MIC (Enterococcus faecalis [3]) [µg/mL] | MIC (Staphylococcus aureus [4]) [µg/mL] | MIC (Enterococcus faecalis [5]) [µg/mL] | MIC (Enterococcus faecalis [6]) [µg/mL] | MIC (Klebsiella pneumoniae [8]) [µg/mL] | MIC (Klebsiella pneumoniae [9]) [µg/mL] | MIC (Klebsiella pneumoniae [10]) [µg/mL] | MIC (Pseudomonas aeruginosa [12]) [µg/mL] | MIC (Acinetobacter baumannii [16]) [µg/mL] | MIC (Pseudomonas aeruginosa [18]) [µg/mL] | MIC (Staphylococcus aureus [19]) [µg/mL] | MIC (Acinetobacter baumannii [21]) [µg/mL] | MIC (Pseudomonas aeruginosa [22]) [µg/mL] | MIC (Staphylococcus aureus [25]) [µg/mL] | MIC (Escherichia coli [27]) [µg/mL] | MIC (Acinetobacter baumannii [28]) [µg/mL] | MIC (Staphylococcus aureus [29]) [µg/mL] | MIC (Acinetobacter baumannii [30]) [µg/mL] | further results |
| --- | --- | --- | --- | --- | --- | --- | --- | --- | --- | --- | --- | --- | --- | --- | --- | --- | --- | --- | --- | --- | --- |
| Cc1cc(CN2CCN(C3C4CC5CC(C4)CC3C5)CC2)c(C)n1-c1ccccc1F (stereo unspecified) | 32 (≈ 75.9 µM) | 32 (≈ 75.9 µM) | 32 (≈ 75.9 µM) | 32 (≈ 75.9 µM) | 32 (≈ 75.9 µM) | 32 (≈ 75.9 µM) |  |  |  |  |  |  |  |  |  |  |  |  |  |  |  |
| Cc1cc(CN2CCN(C3CC4CCC3C4)CC2)c(C)n1-c1ccc(Cl)cc1 (stereo unspecified) | 64 (≈ 161 µM) | 64 (≈ 161 µM) | 32 (≈ 80.4 µM) | 64 (≈ 161 µM) | 64 (≈ 161 µM) | 32 (≈ 80.4 µM) |  |  |  |  |  |  |  |  |  |  |  |  |  |  |  |
| Cc1c(CNC2CCCCCC2)cc(-c2ccc(Cl)cc2)n1-c1ccc(C(C)C)cc1 |  |  | 2 (≈ 4.6 µM) |  | 2 (≈ 4.6 µM) | 2 (≈ 4.6 µM) | > 128 | > 128 | > 128 | 16 | > 128 | > 128 | 4 (≈ 9.19 µM) | 32 (≈ 73.6 µM) | 16 | 4 (≈ 9.19 µM) | > 128 | 4 | 4 (≈ 9.19 µM) | 2 | Activity (Staphylococcus aureus [7]): Active; IC50 (HeLa): 1.95 to 2.83 µg/mL (≈ 4.48 to 6.5 µM); MIC (Escherichia coli [11]): 2 µg/mL; MIC (Acinetobacter baumannii [13]): 4 µg/mL; Activity (Enterococcus faecium): <9.4e-08; Activity (Staphylococcus aureus [14]): <7.6e-08; MIC (Acinetobacter baumannii [15]): 4 µg/mL; MIC (Pseudomonas aeruginosa [17]): > 128 µg/mL; MIC (Escherichia coli [20]): 8 µg/mL; Activity (Enterococcus faecalis [23]): Active; MIC (Klebsiella pneumoniae [24]): > 128 µg/mL; MIC (Klebsiella pneumoniae [26]): > 128 µg/mL; IC50 [31]: 15.49 µg/mL; MIC (Pseudomonas aeruginosa [32]): 128 µg/mL; IC50 (DNA gyrase): 43.7 µM; IC50 (HEK293): 1.95 to 2.83 µg/mL (≈ 4.48 to 6.5 µM); MIC (Pseudomonas aeruginosa [33]): > 128 µg/mL; MIC (Klebsiella pneumoniae [34]): > 128 µg/mL |
| Cc1c(CNC2CCCCC2)cc(-c2ccc(Cl)cc2)n1-c1ccc(Cl)cc1 |  |  | 4 (≈ 9.68 µM) |  | 4 (≈ 9.68 µM) | 2 (≈ 4.84 µM) | > 128 | > 128 | > 128 | > 128 | 128 (≈ 310 µM) | > 128 | 4 (≈ 9.68 µM) | 64 (≈ 155 µM) | 32 | 4 (≈ 9.68 µM) | > 128 | 8 | 4 (≈ 9.68 µM) | 4 | MIC (Pseudomonas aeruginosa [33]): > 128 µg/mL; MIC (Klebsiella pneumoniae [34]): 64 µg/mL |

From ChEMBL document CHEMBL4359823, “Switching on the activity of 1,5-diaryl-pyrrole derivatives against drug-resistant ESKAPE bacteria: Structure-activity relationships and mode of action studies” (Eur J Med Chem, 2019)
